Experimental data as given in ChEMBL document CHEMBL1122233, “Antihypertensive 9-substituted 1-oxa-4,9-diazaspiro[5.5]undecan-3-ones” (J Med Chem, 1983).

Columns and labels:
Rattus norvegicus [1] = assay: (§1) Percentage fall in systolic blood pressure after 3 hours at 50 mg/kg given perorally; assay type: functional, Artery; settings: route oral
Method in brief: (§2)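 Male Okamoto-Aoki SHR, four per group, with a concurrent vehicle control group. Oral dosing in water (0.1 mL/10 g) on two consecutive mornings. After the day-2 dose, rats were restrained in a 30 °C chamber. Tail-cuff systolic pressure was taken at 1-4 h from four traces per rat. Result is % decrease versus control mean, by 1-tailed t test, p ≤ 0.05.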

Rattus norvegicus [2] = assay: (§3) Percentage fall in systolic blood pressure after 1 hr at 50 mg/kg given perorally; assay type: functional, Artery; settings: route oral; method in brief: as §2
Rattus norvegicus [3] = assay: (§4) Percentage fall in systolic blood pressure after 2 hours at 50 mg/kg given perorally; assay type: functional, Artery; settings: route oral; method in brief: as §2
Rattus norvegicus [4] = assay: (§5) Percentage fall in systolic blood pressure after 4 hours at 50 mg/kg given perorally; assay type: functional, Artery; settings: route oral; method in brief: as §2
Rattus norvegicus [5] = assay: Percentage fall in systolic blood pressure after 4 hours at 25 mg/kg given perorally; assay type: functional, Artery; settings: route oral
Method in brief: (§6)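 Male Okamoto-Aoki spontaneously hypertensive rats, trained, in groups of four matched for mean systolic pressure; five treated groups and one vehicle control run concurrently. Oral dosing in water (solution or suspension, 0.1 mL/10 g) on two consecutive mornings. On day 2, rats were restrained at 30.0 ± 1.0 °C and tail-cuff systolic pressure recorded at 1–4 h; percent fall versus control, 1-tail t test, p ≤ 0.05.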

Rattus norvegicus [6] = assay: Percentage fall in systolic blood pressure after 3 hours at 25 mg/kg given perorally; assay type: functional, Artery; settings: route oral; method in brief: as §6
Rattus norvegicus [7] = assay: Percentage fall in systolic blood pressure after 1 hr at 25 mg/kg given perorally; assay type: functional, Artery; settings: route oral; method in brief: as §6
Rattus norvegicus [8] = assay: Percentage fall in systolic blood pressure after 2 hours at 25 mg/kg given perorally; assay type: functional, Artery; settings: route oral; method in brief: as §6
Rattus norvegicus [9] = assay: Percentage fall in systolic blood pressure after 3 hr at 12.5 mg/kg given perorally; assay type: functional, organism-based; set-up: dose 12.5 mg/kg; settings: Artery; method in brief: as §6
Rattus norvegicus [10] = assay: Percentage fall in systolic blood pressure after 3 hr at 25 mg/kg given perorally; assay type: functional, Artery; settings: route oral; method in brief: as §6
Rattus norvegicus [11] = assay: Percentage fall in systolic blood pressure after 2 hr at 25 mg/kg given perorally; assay type: functional, Artery; settings: route oral; method in brief: as §6
Rattus norvegicus [12] = assay: (§7) Percentage fall in systolic blood pressure after 1 hr at 12.5 mg/kg given perorally; assay type: functional, organism-based; set-up: dose 12.5 mg/kg; settings: Artery; method in brief: as §6
Rattus norvegicus [13] = assay: Percentage fall in systolic blood pressure after 2 hr at 12.5 mg/kg given perorally; assay type: functional, organism-based; set-up: dose 12.5 mg/kg; settings: Artery; method in brief: as §6
Rattus norvegicus [14] = assay: (§8) Percentage fall in systolic blood pressure after 4 hr at 12.5 mg/kg given perorally; assay type: functional, Artery; settings: route oral; method in brief: as §6
Rattus norvegicus [15] = assay: Percentage fall in systolic blood pressure after 4 hr at 25 mg/kg given perorally; assay type: functional, Artery; settings: route oral; method in brief: as §6
Rattus norvegicus [16] = assay: Percentage fall in systolic blood pressure after 3 hours at 12.5 mg/kg given perorally; assay type: functional, Artery; settings: route oral; method in brief: as §2
Rattus norvegicus [17] = assay: Percentage fall in systolic blood pressure after 2 hours at 12.5 mg/kg given perorally; assay type: functional, Artery; settings: route oral; method in brief: as §2
Rattus norvegicus [18] = assay: as §7; assay type: functional, Artery; settings: route oral; method in brief: as §2
Rattus norvegicus [19] = assay: Percentage fall in systolic blood pressure after 4 hours at 12.5 mg/kg given perorally; assay type: functional, Artery; settings: route oral; method in brief: as §2
Rattus norvegicus [20] = assay: as §5; assay type: functional, organism-based; set-up: dose 50 mg/kg; settings: Artery; method in brief: as §2
Rattus norvegicus [21] = assay: as §3; assay type: functional, organism-based; set-up: dose 50 mg/kg; settings: Artery; method in brief: as §6
Rattus norvegicus [22] = assay: as §8; assay type: functional, organism-based; set-up: dose 12.5 mg/kg; settings: Artery; method in brief: as §6
Rattus norvegicus [23] = assay: as §1; assay type: functional, organism-based; set-up: dose 50 mg/kg; settings: Artery; method in brief: as §2
Rattus norvegicus [24] = assay: as §4; assay type: functional, organism-based; set-up: dose 50 mg/kg; settings: Artery; method in brief: as §2

SMILES: CC(=O)NCC1CCN(CCc2c[nH]c3ccccc23)CC1
- Decrease in SBP (Rattus norvegicus [1]): 15%
- Decrease in SBP (Rattus norvegicus [2]): 30%
- Decrease in SBP (Rattus norvegicus [3]): 26%
- Decrease in SBP (Rattus norvegicus [4]): 26%

SMILES: O=C1COC2(CCN(CCc3c[nH]c4ccccc34)CC2)CN1c1cccc(F)c1
- Decrease in SBP (Rattus norvegicus [5]): 18%
- Decrease in SBP (Rattus norvegicus [6]): 22%
- Decrease in SBP (Rattus norvegicus [7]): 29%
- Decrease in SBP (Rattus norvegicus [8]): 31%

SMILES: O=C1COC2(CCN(CCC(=O)c3ccc(F)cc3)CC2)CN1
- Decrease in SBP (Rattus norvegicus [5]): 20%
- Decrease in SBP (Rattus norvegicus [7]): 27%
- Decrease in SBP (Rattus norvegicus [8]): 24%

SMILES: O=C1COC2(CCN(CCCC(=O)c3ccc(F)cc3)CC2)CN1
- Decrease in SBP (Rattus norvegicus [9]): Not significant
- Decrease in SBP (Rattus norvegicus [10]): 29%
- Decrease in SBP (Rattus norvegicus [11]): 33%
- Decrease in SBP (Rattus norvegicus [12]): Not significant
- Decrease in SBP (Rattus norvegicus [7]): 50%
- Decrease in SBP (Rattus norvegicus [13]): Not significant
- Decrease in SBP (Rattus norvegicus [14]): 18%
- Decrease in SBP (Rattus norvegicus [15]): 30%

SMILES: CCN1CC2(CCN(CCc3c[nH]c4ccccc34)CC2)OCC1=O
- Decrease in SBP (Rattus norvegicus [1]): 28%
- Decrease in SBP (Rattus norvegicus [16]): 30%
- Decrease in SBP (Rattus norvegicus [2]): 55%
- Decrease in SBP (Rattus norvegicus [17]): 33%
- Decrease in SBP (Rattus norvegicus [3]): 33%
- Decrease in SBP (Rattus norvegicus [18]): 22%
- Decrease in SBP (Rattus norvegicus [19]): 21%
- Decrease in SBP (Rattus norvegicus [4]): 42%

SMILES: CCC(=O)NCC1CCN(CCc2c[nH]c3ccccc23)CC1
- Decrease in SBP (Rattus norvegicus [20]): Not significant
- Decrease in SBP (Rattus norvegicus [1]): 15%
- Decrease in SBP (Rattus norvegicus [2]): 23%
- Decrease in SBP (Rattus norvegicus [3]): 23%

SMILES: O=C1COC2(CCN(C3CCc4ccccc4C3)CC2)CN1 (centres undefined)
- Decrease in SBP (Rattus norvegicus [1]): 23%
- Decrease in SBP (Rattus norvegicus [2]): 28%
- Decrease in SBP (Rattus norvegicus [3]): 24%
- Decrease in SBP (Rattus norvegicus [4]): 20%

SMILES: O=C(NCC1CCN(CCc2c[nH]c3ccccc23)CC1)c1ccccc1
- Decrease in SBP (Rattus norvegicus [1]): 30%
- Decrease in SBP (Rattus norvegicus [21]): Not significant
- Decrease in SBP (Rattus norvegicus [3]): 27%
- Decrease in SBP (Rattus norvegicus [4]): 32%

SMILES: O=C1COC2(CCN(CCc3ccc(Cl)cc3)CC2)CN1
- Decrease in SBP (Rattus norvegicus [9]): Not significant
- Decrease in SBP (Rattus norvegicus [12]): Not significant
- Decrease in SBP (Rattus norvegicus [13]): Not significant
- Decrease in SBP (Rattus norvegicus [22]): Not significant

SMILES: CCN1C(=O)COC2(CCN(CCc3c[nH]c4ccccc34)CC2)C1C (centres undefined)
- Decrease in SBP (Rattus norvegicus [20]): Not significant
- Decrease in SBP (Rattus norvegicus [23]): Not significant
- Decrease in SBP (Rattus norvegicus [2]): 20%
- Decrease in SBP (Rattus norvegicus [24]): Not significant

SMILES: COc1ccc(CCN2CCC3(CC2)CNC(=O)CO3)cc1
- Decrease in SBP (Rattus norvegicus [9]): Not significant
- Decrease in SBP (Rattus norvegicus [12]): Not significant
- Decrease in SBP (Rattus norvegicus [13]): Not significant
- Decrease in SBP (Rattus norvegicus [22]): Not significant

SMILES: O=C1COC2(CCN(CCCOc3ccccc3)CC2)CN1
- Decrease in SBP (Rattus norvegicus [9]): Not significant
- Decrease in SBP (Rattus norvegicus [12]): Not significant
- Decrease in SBP (Rattus norvegicus [13]): Not significant
- Decrease in SBP (Rattus norvegicus [22]): Not significant

SMILES: CCC1N(C)C(=O)COC12CCN(CCc1c[nH]c3ccccc13)CC2 (centres undefined)
- Decrease in SBP (Rattus norvegicus [20]): Not significant
- Decrease in SBP (Rattus norvegicus [23]): Not significant
- Decrease in SBP (Rattus norvegicus [21]): Not significant
- Decrease in SBP (Rattus norvegicus [24]): Not significant

SMILES: COC1(CNC(C)=O)CCN(CCc2c[nH]c3ccccc23)CC1
- Decrease in SBP (Rattus norvegicus [20]): Not significant
- Decrease in SBP (Rattus norvegicus [23]): Not significant
- Decrease in SBP (Rattus norvegicus [2]): 17%
- Decrease in SBP (Rattus norvegicus [24]): Not significant

SMILES: CCC1NC(=O)COC12CCN(CC(O)C1COc3ccccc3O1)CC2 (centres undefined)
- Decrease in SBP (Rattus norvegicus [1]): 36%
- Decrease in SBP (Rattus norvegicus [2]): 40%
- Decrease in SBP (Rattus norvegicus [3]): 44%
- Decrease in SBP (Rattus norvegicus [4]): 26%

SMILES: COC1(CNC(=O)c2ccccc2)CCN(CCc2c[nH]c3ccccc23)CC1
- Decrease in SBP (Rattus norvegicus [20]): Not significant
- Decrease in SBP (Rattus norvegicus [1]): 22%
- Decrease in SBP (Rattus norvegicus [2]): 30%
- Decrease in SBP (Rattus norvegicus [3]): 28%

SMILES: COc1cc2c(cc1OC)[C@@H]1C[C@@]3(CCN1CC2)CN(C)C(=O)CO3
- Decrease in SBP (Rattus norvegicus [20]): Not significant
- Decrease in SBP (Rattus norvegicus [23]): Not significant
- Decrease in SBP (Rattus norvegicus [21]): Not significant
- Decrease in SBP (Rattus norvegicus [24]): Not significant

SMILES: COCC(=O)NCC1CCN(CCc2c[nH]c3ccccc23)CC1
- Decrease in SBP (Rattus norvegicus [1]): 13%
- Decrease in SBP (Rattus norvegicus [2]): 20%
- Decrease in SBP (Rattus norvegicus [3]): 18%
- Decrease in SBP (Rattus norvegicus [4]): 26%
